Screens deposited in PubChem BioAssay by several laboratories.
CHT inh – inhibitors of human choline transporter CHT; High affinity choline transporter 1 (Homo sapiens), Q9GZV3; AID 488975, 2010; 310,000 tested, 0.86% active; B-score at 10 µM; CHT-expressing cells, membrane potential dye, choline response; hits give low values;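 active = B-score over 3 SD under the library average, and starting fluorescence ratio not unusually high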;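 note: choline stimulus applied at its EC90 after an EC20 pre-addition; B-score computed on integrated fluorescence ratio after choline addition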
Target sequence (Q9GZV3 whole entry, looked up): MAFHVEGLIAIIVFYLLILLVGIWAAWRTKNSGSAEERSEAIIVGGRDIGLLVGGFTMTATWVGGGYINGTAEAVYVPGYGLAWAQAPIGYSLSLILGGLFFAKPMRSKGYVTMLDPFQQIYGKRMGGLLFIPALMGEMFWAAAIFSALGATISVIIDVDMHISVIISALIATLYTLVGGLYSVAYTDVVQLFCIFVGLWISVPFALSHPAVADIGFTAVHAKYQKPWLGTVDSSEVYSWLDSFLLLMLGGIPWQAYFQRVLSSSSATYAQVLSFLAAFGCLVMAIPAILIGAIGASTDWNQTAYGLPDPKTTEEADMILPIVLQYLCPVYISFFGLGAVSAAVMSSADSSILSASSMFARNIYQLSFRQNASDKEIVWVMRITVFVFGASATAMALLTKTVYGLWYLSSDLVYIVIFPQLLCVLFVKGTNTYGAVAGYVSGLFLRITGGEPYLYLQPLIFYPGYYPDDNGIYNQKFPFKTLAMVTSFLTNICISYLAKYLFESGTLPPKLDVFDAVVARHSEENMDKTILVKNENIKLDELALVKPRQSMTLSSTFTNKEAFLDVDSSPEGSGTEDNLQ
COUP-TFII inh – NR2F2 transcriptional activity inhibitors, primary screen, cell-based, luciferase reporter, HEK293T, luminescence; COUP transcription factor 2 (Homo sapiens), P24468; HEK293T NGFI-A luciferase reporter; inhibition, % at 8.6 µM; 370,000 tested, 0.7% active; AID 686940, 2013;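 active = inhibition above a per-plate cutoff, mean inhibition of test wells between control levels plus 3 SD, cut at about 38% in these data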;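 note: cells cotransfected with COUP-TFII expression vector driving the NGFI-A reporter; 0% = median of COUP-TF2 test wells and 100% = reporter-only cells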
GalR3 antag – GalR3 antagonists in HEK293 cells, primary screen, cell-based, fluorescence readout | Galanin receptor type 3 (Homo sapiens), O60755 | HEK293 GalR3-CNG cAMP membrane potential fluorescence; galR3 body fused to GalR1 C-terminus | inhibition, % at 3 µM | 360,000 tested, 0.44% active;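 active = inhibition above the screen-wide average plus 3 SD, cut at about 13% in these data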;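 note: forskolin and galanin both at EC90 stimulate the cells; cAMP rise reported by CNG channel membrane potential dye signal; 0% = forskolin plus galanin with DMSO and 100% = forskolin alone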
CHT allo act – CHT positive allosteric modulators, primary screen, cell-based, membrane potential dye, choline EC20; B-score at 10 µM; AID 488977, 2010; High affinity choline transporter 1 (Homo sapiens), Q9GZV3; 310,000 tested, 0.49% active; CHT-expressing cells; hits give high values; LV-AA mutant CHT in HEK293 cells;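 active = initial fluorescence not abnormally high and integrated response B-score, plate-corrected, over 3 SD above library mean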
NR2E3 ag-1 – NR2E3 agonists in two-hybrid cells, primary screen, cell-based, luminescence, CHO-S, Gal4-NCOR/VP16-NR2E3; inhibition of corepressor binding, % at 3.98 µM; 360,000 tested, 0.35% active; Photoreceptor-specific nuclear receptor (Homo sapiens), Q9Y5X4; luciferase;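 active = inhibition above the mean of all tested compounds plus 3 SD, cut at about 70% in these data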;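 note: 0% = DMSO with NR2E3 transfected cells and 100% = cells lacking NR2E3 construct; higher means lower luciferase signal from less NR2E3 corepressor binding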
NR2E3 ag-2 – inhibitors of NR2E3-RetCOR corepressor binding, primary screen, NR2E3 agonist project, biochemical, TR-FRET, GST-NR2E3, biotin-RetCOR | Photoreceptor-specific nuclear receptor (Homo sapiens), Q9Y5X4 | 1536-well | inhibition of corepressor binding, % at 4.78 µM | 320,000 tested, 0.12% active;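 active = percent inhibition above the cutoff of mean plus 3 SD of all tested compounds, set per screening campaign, cut at about 20% in these data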;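 note: 0% = DMSO wells and 100% = biotin wells as full block of FRET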
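System: GST-NR2E3 and biotin-RetCOR proteins; probe or stimulus: 7 nM biotin-RetCOR; doses: compound at 4.8 µM, single dose; schedule: Compound–protein incubation for 5 h at 4 °C; detection: time-resolved FRET; read-out: percent inhibition; controls: biotin wells as high control, 0.6% DMSO wells as low control; format: 1536-well plates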
Gal4-VP16 ctr – Gal4-VP16 luciferase reporter inhibitors, counter-screen for COUP-TFII antagonist project, cell-based, luminescence, HEK293 | shares compounds with COUP-TFII inh | inhibition, % at 8.5 µM | 2,500 tested, 25% active; in the data active = inhibition above about 13%
COUP-TFII conf – NR2F2 transcriptional activity inhibitors, confirmation, cell-based, luciferase reporter, HEK293, triplicate; shares compounds with COUP-TFII inh; HEK293 NGFI-A luciferase reporter, luminescence; inhibition, % at 8.5 µM; 2,500 tested, 45% active; AID 687008, 2013;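 active = mean inhibition over three repeats above a set limit taken from the earlier primary screen, cut at about 38% in these data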;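 note: 100% = cells given the luciferase reporter alone without the COUP-TF2 vector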
Active calls of the source: *; i = inactive; / = no result shown. A selection: hits, their analogues and other compounds. The true share with any hit is near 2.3%.

SMILES | CHT inh | COUP-TFII inh | GalR3 antag | CHT allo act | NR2E3 ag-1 | NR2E3 ag-2 | Gal4-VP16 ctr | COUP-TFII conf
CCOC(=O)c1c(-c2ccccc2)oc2ccc(O)c(CN3CCN(C)CC3)c12 | i | 38* | -7 | i | -12 | -6 | -8 | 19
Cc1occc1C(=O)NNC(=O)COc1ccc(Br)cc1Br | i | -11 | -8 | i | -41 | -3 | / | /
Cc1c(C)n(Cc2ccc(-c3ccccc3C(=O)O)cc2)c2ccc(C(=O)N[C@@H](C)c3ccc([N+](=O)[O-])cc3)cc12 | / | -9 | / | / | / | / | / | /
NS(=O)(=O)c1cccc(NS(=O)(=O)c2cccc(C(F)(F)F)c2)c1 | i | 43* | 5 | i | 2 | -2 | 3 | 3
O=C(NCc1cccc(Cl)c1)c1cccc(OC2CCN(C(=O)C3CC3)CC2)c1 | i | 56* | -1 | i | 6 | 1 | -4 | 32
CN(C)c1ccc(/C=N/NC(=O)c2ccccn2)cc1 | i | -48 | -4 | i | -129 | -3 | / | /
O=C(c1ccc(Br)cc1)c1cc([N+](=O)[O-])ccc1N1CCOCC1 | i | 8 | -5 | i | -8 | 2 | / | /
COc1ccc(CCNC(=O)CCNC(=O)c2ccc([N+](=O)[O-])cc2)cc1 | i | 39* | -10 | i | -16 | -3 | 4 | 3
Cc1ccc(C(=O)O/N=C(\N)c2ccccn2)c(Cl)c1 | i | 78* | -9 | i | 43 | 2 | 20* | 47*
CC(C)(C)c1ccc(-c2nnc(SCC(=O)Nc3ccc(Oc4ccccc4)cc3)n2Cc2ccco2)cc1 | / | 6 | / | / | / | / | / | /
Cc1cc(C)nc(NC(N)=NCCc2ccccc2)n1 | / | 43* | -10 | / | 24 | / | -12 | 19
COc1ccc(OC)c(CCNC(=O)C(C)n2nc(C)c3c(C)n(-c4ccccc4)nc3c2=O)c1 (stereo not given) | i | -15 | -3 | i | -1 | 0 | / | /
COC(=O)[C@H](CC(C)C)N1Cc2nnn(CC3CCCCC3)c2-c2cc(F)ccc2S1(=O)=O | / | -2 | / | / | / | / | / | /
CN(C)C(CNC(=O)c1cc(S(=O)(=O)N(C)c2ccccc2)ccc1Cl)c1cccs1 (stereo not given) | i | 41* | -4 | i | 1 | 2 | 9 | 15
COc1cnc(-c2ccccc2)nc1Oc1ccc(C(C)(C)C)cc1 | i | 7 | -5 | i | 2 | 3 | / | /
COc1ccc([C@H]2CC(=O)C=C(c3ccc(Oc4ccccc4)cc3)C2)cc1OC | / | 44* | 7 | / | 20 | -1 | -5 | 12
NC(=O)[C@@H]1CC2(CC(c3cccc(NC(=O)COc4ccc(Cl)cc4)c3)=NO2)CN1C(=O)COc1ccc(Cl)cc1 (stereo not given in full) | i | 45* | -6 | i | -12 | 6 | -9 | 19
CCCCn1c(=O)c(F)cn(Cc2ccc(OC)c([N+](=O)[O-])c2)c1=O | i | 2 | 10 | i | 2 | 1 | / | /
O=C(NCCCN1CCOCC1)c1ccccc1 | i | -10 | 0 | i | 0 | -2 | / | /
Cn1c(=O)[nH]c(=O)c2c1nc(N1CCCC1)n2CCCSc1nnnn1-c1ccccc1 | i | 1 | -2 | i | -6 | 0 | / | /
COc1cccc(/C=N/Nc2ccc(C(=O)O)cc2)c1O | i | 69* | -5 | i | 32 | -5 | 65* | 92*
Cc1cc(N2CCN(C(=O)Oc3ccc(-c4ccccc4)cc3)CC2)c2ccccc2n1 | / | 62* | / | / | / | / | -1 | 36
Cc1ccc2nc(-c3ccco3)c(Nc3ccccc3)n2c1 | i | -11 | -13 | i | 1 | -2 | / | /
COc1cc(C(=O)N/N=C/c2ccccn2)cc(OC)c1OC | i | -65 | 5 | i | -2 | 3 | / | /
O=S(=O)(c1ccc(Br)s1)N1CCC(c2nc3ccccc3o2)CC1 | / | -6 | / | / | / | / | / | /
SMILES | CHT inh | COUP-TFII inh | GalR3 antag | CHT allo act | NR2E3 ag-1 | NR2E3 ag-2 | Gal4-VP16 ctr | COUP-TFII conf
Cc1occc1-c1nnc(SCC(=O)Nc2ccncc2)n1-c1ccccc1 | / | 19 | / | / | / | / | / | /
Cc1nc(N2CCN(C(=O)COc3ccccc3C)CC2)c2c3c(sc2n1)CCCC3 | / | 76* | / | / | / | / | -7 | -18
Cc1cc(=O)[nH]c(SCC(=O)Nc2ccccc2C#N)c1C#N | i | 2 | -5 | i | -1 | 3 | / | /
O=C(CN1C(=O)c2ccccc2S1(=O)=O)c1ccccc1Cl | i | 63* | -3 | i | -30 | 1 | 11 | 34
COc1ccccc1-c1cc2nc(-c3ccccc3)cc(N3CCN(C(=O)c4ccoc4)CC3)n2n1 | / | 87* | -6 | / | -15 | / | 10 | 60*
Fc1cccc(CNC(=S)OC2CCC23CCC(c2ccccc2)CC3)c1 (stereo not given) | / | 3 | / | / | / | / | / | /
CCOC(=O)c1ccc(-c2ccc(N3C(c4ccsc4)=Cc4ccc(F)cc4C3c3c[nH]c4ccc(C#N)cc34)cc2)cc1F (stereo not given) | / | 56* | -7 | / | -47 | / | -5 | 0
Oc1ccccc1/C=N/NC(=S)NC1CC2C=CC1C2 (stereo not given) | i | -7 | 0 | i | -6 | -4 | / | /
CCn1c(SCC(=O)NN=Cc2c(C)nn(-c3ccccc3)c2C)nnc1-c1ccc(OC)c(OC)c1 | / | -1 | / | / | / | / | / | /
C=CC(=O)N1C/C(=C/c2ccccc2)C(=O)/C(=C\c2ccccc2)C1 | / | 98* | -6 | / | 36 | / | 71* | 101*
CN(C)c1ccc(C(=S)Nc2ccccc2)cc1 | i | 46* | -3 | i | 36 | 2 | -89 | 22
CC(C)(C)OC(=O)n1cc(-c2ccccc2)c2c(-c3ccccc3)c(O)ccc21 | / | 5 | / | / | / | / | / | /
CC(C)N1CCc2c(sc(NC(=O)c3nc4ccccc4s3)c2C(N)=O)C1 | i | 38* | -5 | i | -13 | 2 | -9 | 6
CCc1nc(CN2CCCC(C(=O)c3ccc4c5c(cccc35)CC4)C2)c(C)[nH]1 (stereo not given) | i | 28 | -7 | i | 17 | -5 | / | /
O=C(CSc1nc2nc(-c3cccs3)cc(C(F)(F)F)c2c(=O)[nH]1)C(F)(F)F | i | 38* | -10 | i | -20 | 3 | -3 | 36
O=[N+]([O-])c1ccc(Nc2nc(Cl)nc(NCCO)n2)cc1 | i | 10 | -5 | i | 3 | 3 | / | /
